From ChEMBL document CHEMBL4184319, “Fluorescent-Labeled Selective Adenosine A2B Receptor Antagonist Enables Competition Binding Assay by Flow Cytometry” (J Med Chem, 2018)
pIC50, pKi: −log10 of the molar value.

Experiments:
Adenosine receptor A3 = target: T1, Adenosine receptor A3 (Homo sapiens, UniProt P0DMS8); assay: Displacement of [3H]PSB-11 from recombinant human adenosine A3 receptor expressed in CHO cell membranes after 180 mins by liquid scintillation counting method
T1 sequence (P0DMS8 whole entry): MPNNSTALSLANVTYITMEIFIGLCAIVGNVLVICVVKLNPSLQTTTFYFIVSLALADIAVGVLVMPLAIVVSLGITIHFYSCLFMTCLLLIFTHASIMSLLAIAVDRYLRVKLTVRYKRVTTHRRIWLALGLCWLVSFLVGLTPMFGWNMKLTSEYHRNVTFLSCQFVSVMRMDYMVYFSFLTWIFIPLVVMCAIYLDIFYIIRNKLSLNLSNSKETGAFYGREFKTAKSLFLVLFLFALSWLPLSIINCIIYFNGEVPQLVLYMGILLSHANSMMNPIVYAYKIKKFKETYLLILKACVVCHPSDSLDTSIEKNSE
Procedure, shortened: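 Human A3AR CHO cell membranes were pre-incubated 10–15 min with adenosine deaminase (0.12 IU/mL), then incubated with [3H]PSB-11 (1 nM) at rt, with 2.5% DMSO final. Nonspecific binding was defined with 100 µM R-PIA. Incubation ended by GF/B filtration with ice-cold 50 mM Tris-HCl (pH 7.4) rinses. Test compounds were run at 6–7 concentrations over 3 log units, in ≥3 independent experiments in duplicate.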

Adenosine receptor A2b [1] = target: T2, Adenosine receptor A2b (Homo sapiens, UniProt P29275); assay: Antagonist activity at recombinant human adenosine A2B receptor expressed in CHO cell membranes assessed as inhibition of NECA-induced cAMP accumulation preincubated for 1 hr followed by NECA induction measured after 5 mins in presence of [3H]cAMP and bovine cAMP-binding protein by liquid scintillation counting method; type: functional
T2 sequence (P29275 whole entry): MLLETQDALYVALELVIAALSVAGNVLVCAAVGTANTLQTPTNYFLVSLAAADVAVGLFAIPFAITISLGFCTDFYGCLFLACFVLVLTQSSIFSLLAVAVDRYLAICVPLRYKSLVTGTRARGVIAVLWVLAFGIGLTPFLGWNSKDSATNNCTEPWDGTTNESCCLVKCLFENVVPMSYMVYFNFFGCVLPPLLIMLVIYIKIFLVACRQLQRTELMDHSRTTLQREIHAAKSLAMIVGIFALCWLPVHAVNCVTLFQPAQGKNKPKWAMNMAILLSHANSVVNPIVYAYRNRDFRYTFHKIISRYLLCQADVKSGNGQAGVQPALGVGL
Procedure, shortened: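 CHO cells stably expressing human A2BAR, pre-incubated with antagonist dilutions for 1 h at 37°C, then stimulated with NECA (10 µM final) for 5 min at 37°C. Reaction stopped with hot (90 °C) lysis solution (4 mM EDTA, 0.01 % Triton X100). cAMP quantified by radioactive competition with [³H]cAMP and bovine adrenal cAMP-binding protein. Response expressed as % of NECA response without antagonist. Means ± SEM, three independent experiments in duplicate.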

Adenosine receptor A2b [2] = target: T2, Adenosine receptor A2b; assay: Displacement of PSB-12105 from recombinant human adenosine A2B receptor expressed in CHO cell membranes preincubated for 30 mins followed by PSB-12105 addition measured after 20 mins by flow cytometric method; type: cell-based
Procedure, shortened: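 Live CHO-hA2B cells were pre-treated with ADA (2 U/mL, 2 h, 37°C), detached with 5 mM EDTA, and resuspended in HBSS with 2 U/mL ADA at 2.5×10^5 cells/well in 96-well format. Antagonists pre-incubated 30 min at 37°C, then fluorescent ligand (100 nM) added for 20 min at 37°C. 3-5 independent experiments in duplicate.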

Adenosine receptor A2b [3] = target: T2, Adenosine receptor A2b; assay: biochemical

## CCCn1c(=O)[nH]c2nc(-c3ccc(S(=O)(=O)N4CCN(c5ccc(Cl)cc5)CC4)cc3)[nH]c2c1=O
Adenosine receptor A3
  pKi: < 5.00
Adenosine receptor A2b [1]
  pIC50: 7.74
Adenosine receptor A2b [2]
  pIC50: 9.13
Adenosine receptor A2b [3]
  pIC50: 9.27
